Here are results for seven compounds from ChEMBL document CHEMBL1138785, “Stereoselective synthesis of sugar-modified enyne analogues of adenosine and uridine. Interaction with S-adenosyl-L-homocysteine hydrolase and antiviral and cytotoxic effects” (J Med Chem, 2004).

Series [1] can be described thus: Minimum cytotoxic concentration was determined. To be noted: human. In short, it runs like this: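 Human embryonic lung (HEL) cell cultures, run alongside the CMV (AD-169, Davis) and VZV (OKA, 07/1) antiviral tests. Minimum cytotoxic concentration is the lowest compound level that causes cytotoxicity.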
The subject of series [2] is HeLa. Briefly: Minimum inhibitory concentration required to inhibit Coxsackie B4 virus. The series is classed as functional. To be noted: Homo sapiens. In short, it runs like this: (§1)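 HeLa cell cultures infected with vesicular stomatitis virus, Coxsackie B4 virus or respiratory syncytial virus. The read-out is the minimum inhibitory concentration (MIC), with compounds tested up to 100 or 700 μM.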

For series [3], the system named is HeLa. Briefly: Minimum inhibitory concentration required to inhibit vesicular stomatitis virus. It counts as functional. To be noted: Homo sapiens. The procedure, abridged:
as §1

In series [4] the test system is HeLa. Kind of series: Minimum inhibitory concentration required to inhibit respiratory syncytial virus. To be noted: Homo sapiens. It counts as functional. In short, it runs like this:
as §1

For a further series, the system named is MT4. Briefly: Ratio of cytotoxicity to antiviral activity was determined. The series is classed as functional, Homo sapiens. The procedure, abridged: (§2)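 MT-4 cells infected with HIV-1 (strain IIIB) or HIV-2 (strain ROD), with viability read by MTT. The read-out is the 50% inhibitory concentration (IC50). CC50 was measured in MT-4 cells, and the selectivity index was calculated as CC50/IC50.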

The test system of series [5] is Human immunodeficiency virus 2. Briefly: Inhibition concentration required to inhibit ROD strain was determined by MT-4/MTT assay. The series is classed as functional, organism-based. The procedure, abridged: as §2
The target in series [6] is T1, Adenosylhomocysteinase (Homo sapiens, UniProt P23526). Kind of series: Inhibition of recombinant human placental AdoHcy hydrolase. In short, it runs like this: (§3)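 Recombinant enzyme (2.5 μg) preincubated with inhibitor at 0–200 μM for 0–20 min at 37 °C in 50 mM potassium phosphate, pH 7.2, 1 mM EDTA. Residual synthetic-direction activity was measured with 1 mM Ado and 1 mM Hcy for 1 min at 37 °C, stopped with HClO4, and AdoHcy quantified by reversed-phase HPLC at 258 nm. Ki and kinact came from fitting kobs = kinact[I]/(Ki+[I]).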
Target sequence in this assay (P23526 whole entry): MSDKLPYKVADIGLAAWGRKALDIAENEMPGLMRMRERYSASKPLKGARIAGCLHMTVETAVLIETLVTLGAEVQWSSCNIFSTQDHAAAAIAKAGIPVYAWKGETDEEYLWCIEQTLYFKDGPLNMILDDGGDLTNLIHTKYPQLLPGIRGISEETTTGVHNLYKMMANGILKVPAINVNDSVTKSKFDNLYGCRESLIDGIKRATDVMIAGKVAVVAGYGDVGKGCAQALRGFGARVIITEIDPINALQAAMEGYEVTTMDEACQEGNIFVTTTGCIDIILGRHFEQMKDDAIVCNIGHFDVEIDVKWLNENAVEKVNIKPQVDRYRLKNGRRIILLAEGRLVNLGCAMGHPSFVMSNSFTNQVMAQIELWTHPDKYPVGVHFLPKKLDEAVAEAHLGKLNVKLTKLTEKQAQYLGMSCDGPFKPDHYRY

Series [7] has as its system Human immunodeficiency virus 1. Kind of series: Inhibition concentration required to inhibit HIV-IIIB was determined by MT-4/MTT assay. The series is classed as functional, organism-based. In short, it runs like this: as §2
A general note: Tetrazolium assays rely on reduction of a dye to a coloured formazan, in cell work by metabolically active cells.

For series [8], the system named is Human immunodeficiency virus 1. Briefly: Inhibition concentration required to inhibit HIV-1 was determined by MT-4/MTT assay. It counts as functional, organism-based. The procedure, abridged:
as §2

For series [9], the system named is Human immunodeficiency virus 2. Briefly: Inhibition concentration required to inhibit HIV-2 was determined by MT-4/MTT assay. It counts as functional, organism-based. The procedure, abridged:
as §2

Series [10] deals with T1, Adenosylhomocysteinase. Kind of series: Rate at which the compound inactivates human placental AdoHcy hydrolase enzyme was determined. It counts as functional. In short, it runs like this:
as §3
Target sequence in this assay (P23526 2-432 limits assumed): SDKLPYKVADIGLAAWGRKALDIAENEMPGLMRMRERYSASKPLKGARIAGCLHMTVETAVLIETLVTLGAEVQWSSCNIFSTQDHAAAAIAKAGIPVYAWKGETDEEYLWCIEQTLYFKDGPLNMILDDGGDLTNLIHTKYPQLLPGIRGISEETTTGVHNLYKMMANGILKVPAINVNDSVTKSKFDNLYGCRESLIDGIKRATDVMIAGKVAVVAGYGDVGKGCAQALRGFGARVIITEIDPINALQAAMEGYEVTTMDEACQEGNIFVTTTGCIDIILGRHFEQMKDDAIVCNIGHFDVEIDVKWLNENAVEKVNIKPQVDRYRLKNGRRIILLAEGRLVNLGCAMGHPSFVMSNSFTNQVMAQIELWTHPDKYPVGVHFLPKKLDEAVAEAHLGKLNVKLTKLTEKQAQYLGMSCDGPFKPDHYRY

For series [11], the system named is Cytomegalovirus. Kind of series: Activity against CMV (AD-169 strain) was determined. To be noted: Human betaherpesvirus 5. The series is classed as functional, organism-based. The procedure, abridged:
(§4)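 Human embryonic lung (HEL) cell cultures infected with human cytomegalovirus, AD-169 or Davis strain. The read-out is the 50% effective concentration (EC50). Cytotoxicity was measured in the same cells as the 50% cytotoxic concentration (CC50).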

Series [12] has as its system Cytomegalovirus. Briefly: Activity against CMV (Davis strain) was determined. It counts as functional, organism-based. To be noted: Human betaherpesvirus 5. In short, it runs like this: as §4
Series [13] deals with T1, Adenosylhomocysteinase. Kind of series: Inhibition of recombinant Placental Adenosylhomocysteinase.
Target sequence in this assay (P23526 whole entry): as the sequence (P23526 whole entry) above
Series [14] has as its target T1, Adenosylhomocysteinase.
Target sequence in this assay (P23526 2-432 limits assumed): as the sequence (P23526 2-432 limits assumed) above

In the case of `CCOC(=O)/C=C\C#C[C@H]1OC(n2cnc3c(N)ncnc32)[C@H](O)[C@@H]1O` (some centres not stated), the MCC in series [1] is at least 11 µM.
As to `C#C/C=C\[C@H]1OC(n2ccc(=O)[nH]c2=O)[C@H](O)[C@@H]1O` (some centres not stated), the MIC with HeLa [2], against HeLa [3] and against HeLa [4] was above 100 µM in each case. Further, the MCC in series [1] is at least 350 µM. The CC50/IC50 in the series with MT4 was 7.
Regarding `C#C/C=C/[C@H]1OC(n2ccc(=O)[nH]c2=O)[C@H](O)[C@@H]1O` (some centres not stated), the MIC in the series on HeLa [2], in the series with HeLa [3] and in the series with HeLa [4] was above 700 µM in each case. Moreover, the MCC in series [1] was at least 350 µM.
Take `Nc1ncnc2c1ncn2C1O[C@H](/C=C/C#CI)[C@@H](O)[C@H]1O` (some centres not stated): the IC50 in [5], in series [7], in [8] and in series [9] was 1100 nM throughout. Further, the MIC in the series with HeLa [2], with HeLa [3] and in the series on HeLa [4] was above 100 µM throughout. For the same compound, on Adenosylhomocysteinase [6], the Ki turned out to be 118000 nM. At Adenosylhomocysteinase [10], this compound displayed a K inact of 1.49 min⁻¹. In addition, in series [1], the MCC was at least 50 µM. Moreover, the CC50/IC50 in the series on MT4 stood at 7.
`C#C/C=C\[C@H]1OC(n2cnc3c(N)ncnc32)[C@H](O)[C@@H]1O` (some centres not stated): the MIC in the series on HeLa [2], with HeLa [3] and with HeLa [4] was above 700 µM in each case. In [1], the MCC was at least 350 µM.
As to `C#C/C=C/[C@H]1OC(n2cnc3c(N)ncnc32)[C@H](O)[C@@H]1O` (some centres not stated), the EC50 in the series on Cytomegalovirus [11] came out at 50000 nM; with Cytomegalovirus [12], 30000 nM. For the same compound, the MIC against HeLa [2], with HeLa [3] and in the series on HeLa [4] was above 100 µM throughout. In addition, at Adenosylhomocysteinase [13], the Ki is 550 nM. The compound also had an MCC in [1] of at least 350 µM. The same compound returned a K inact on Adenosylhomocysteinase [14] of 2.57 min⁻¹.
In the case of `O=c1ccn(C2O[C@H](/C=C/C#CI)[C@@H](O)[C@H]2O)c(=O)[nH]1` (some centres not stated), the IC50 in [5], in [7], in [8] and in series [9] was 1800 nM throughout. In addition, the MIC with HeLa [2], in the series with HeLa [3] and against HeLa [4] was above 100 µM throughout. In series [1], the MCC is at least 50 µM. In the series on MT4, the CC50/IC50 is recorded as 3.

As usually defined, the IC50 is the concentration at which inhibition is half-maximal. The low end stands for inhibition by little substance, the high end for a need for much substance. In general, Ki refers to the dissociation constant of the complex between target and ligand, obtained from inhibition or displacement. What is called EC50 is the concentration at which the effect is half-maximal. The low end stands for higher potency in that assay, the high end for lower potency in that assay.
